pEC50: −log10 of the molar value. Where a SMILES comes first, the peptide text is derived from it. [ ]: non-standard residue; d: D form.
Legend:
macrophages = experiment: M2pep sequence specificity of macrophage toxicity; format: cell-based, murine; settings: peptides partially dimerized in solution; Fig. S3, linkers Fig. S4
M1 macrophages = experiment: Cell viability during binding study; format: cell-based, murine; settings: 20 min on ice, PI staining; up to 50 µM; Fig. 1B
Summary of the method: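 Bone-marrow cells cultured 7 d in RPMI 1640 with 20% horse serum, 1% antibiotic-antimycotic and 20 ng/mL M-CSF, then activated 2 d with 25 ng/mL IFN-γ plus 100 ng/mL LPS. Cells were plated at 50,000/well and given biotinylated peptide in PBS/1% BSA on ice. After washing they were given streptavidin-FITC for 15 min on ice. Dead cells were scored by PI flow cytometry. Triplicates, three independent experiments.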

M2 macrophages = format: cell-based; settings: 2 h

| Molecule | macrophage toxicity (macrophages) | also measured |
| --- | --- | --- |
| WEDYQWPVYKGWGGGSKKKC [scrambled M2pepKKKC, reference compound] | toxicity was only observed in the M2pepKKKC-treated samples |  |
| YEQDPWGVKWWYGGGSKKKBiotin [M2pepBiotin] |  | toxicity to M1 macrophages during binding study (M1 macrophages): no toxicity to either cell type |
| YEQDPWGVKWWYGGGSKKKC [M2pepKKKC] | toxicity was only observed in the M2pepKKKC-treated samples |  |
| CC(C)C[C@@H](NC(=O)[C@@H](CCCCN)NC(=O)[C@H](CO)NC(=O)CNC(=O)CNC(=O)CNC(=O)[C@H](Cc1ccc(O)cc1)NC(=O)[C@H](Cc1c[nH]c2ccccc12)NC(=O)[C@H](Cc1c[nH]c2ccccc12)NC(=O)[C@H](CCCCN)NC(=O)[C@@H](NC(=O)CNC(=O)[C@H](Cc1c[nH]c2ccccc12)NC(=O)[C@@H]1CCCN1C(=O)[C@H](CC(=O)O)NC(=O)[C@H](CCC(N)=O)NC(=O)[C@H](CCC(=O)O)NC(=O)[C@@H](N)Cc1ccc(O)cc1)C(C)C)C(=O)N[C@H](C)C(=O)N[C@H](CCCCN)C(=O)N[C@H](CC(C)C)C(=O)N[C@H](C)C(=O)N[C@H](CCCCN)C(=O)N[C@H](CCCCN)C(=O)N[C@H](CC(C)C)C(=O)N[C@H](C)C(=O)N[C@H](CCCCN)C(=O)N[C@H](CC(C)C)C(=O)N[C@H](C)C(=O)N[C@H](CCCCN)C(N)=O [M2pepKLA] (H-YEQDPWGVKWWYGGGS[dK][dL][dA][dK][dL][dA][dK][dK][dL][dA][dK][dL][dA][dK]-NH2) |  | pEC50 (M2 macrophages): 5.37 |
